Results reported in ChEMBL document CHEMBL1158554, “3,5-Diaryl-1H-pyrazole as a molecular scaffold for the synthesis of apoptosis-inducing agents” (2010).
Each block holds one compound with its values, some of them ahead of it. Active and inactive are the calls of the source. The rule behind the calls is not given here.

Tests used:
NCI-H460 [1] = assay: Growth inhibition of human H460 cells at 40 uM after 48 hrs by MTT assay; type: functional, cell-based
In short: (§1)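 MTT growth inhibition at the top tested concentration of 40 uM, 48 h exposure, cells seeded as for GI50 (3000/well OVCA, SW620, H460; 5000/well AGS).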

SW-620 [2] = assay: Growth inhibition of human SW620 cells at 40 uM after 48 hrs by MTT assay; type: functional, cell-based; in short: as §1
AGS [3] = assay: Growth inhibition of human AGS cells at 40 uM after 48 hrs by MTT assay; type: functional, cell-based; in short: as §1
OVCAR [4] = assay: Growth inhibition of human OVCAR cells at 40 uM after 48 hrs by MTT assay; type: functional, cell-based; in short: as §1
AGS [5] = assay: Growth inhibition of human AGS cells after 48 hrs by MTT assay; type: functional
In short: (§2)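 Cells seeded 3000/well (OVCA, SW620, H460) or 5000/well (AGS), grown 24 h, then exposed to serial dilutions (DMSO stock) for 48 h at 37 °C, 5% CO2. MTT (2 mg/ml in PBS) added for 2 h; formazan dissolved in DMSO and read at 570 nm. Inhibition = (1 − At/Ac)×100 vs vehicle; GI50 interpolated from dose–response curves; four to six separate experiments, mean ± SEM.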

OVCAR [6] = assay: Growth inhibition of human OVCAR cells after 48 hrs by MTT assay; type: functional; in short: as §2
NCI-H460 [7] = assay: Growth inhibition of human H460 cells after 48 hrs by MTT assay; type: functional; conditions: NCI-H460, 48 h; in short: as §2
SW-620 [8] = assay: Growth inhibition of human SW620 cells after 48 hrs by MTT assay; type: functional; conditions: SW-620, 48 h; in short: as §2
OVCAR [9] = assay: Induction of apoptosis in human OVCAR cells assessed as increase in cleaved caspase-3 level at 1.2 to 5 uM after 16 hrs by Western blot analysis; type: functional, cell-based
In short: (§3)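 OVCA cells treated 16 h (vehicle 1% DMSO), washed in PBS, lysed; 50 ug protein run on 15% SDS-PAGE, transferred to nitrocellulose, blocked overnight at 4 °C in TBST/5% milk. Probed with anti-PARP (1:500), anti-cleaved caspase-3, anti-cleaved caspase-9, anti-phospho-Akt, anti-Akt, anti-beta-actin (1:1000), then secondary IgG 1:10,000 for 1 h at room temperature; ECL detection. Total Akt used as reference for phospho-Akt.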

OVCAR [10] = assay: Cell cycle arrest in human OVCAR cells assessed as accumulation at sub-G1 phase at 1.2 uM after 24 hrs by propidium iodide staining-based FACS analysis; type: functional
In short: (§4)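 OVCA cells given 0.5% DMSO or compound for 24 h, harvested, PBS-rinsed, fixed in 80% ethanol and held at −20 °C until analysis. Propidium iodide DNA staining and flow cytometry; apoptotic nuclei scored as the subdiploid (sub-G1) peak, given as percent of the whole population. Untreated cells served as blank.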

[11] = target: RAC-alpha serine/threonine-protein kinase (Homo sapiens) (UniProt P31749); assay: Inhibition of Akt phosphorylation in human OVCAR cells at 1.2 to 5 uM after 16 hrs by Western blot analysis; type: cell-based; in short: as §3
OVCAR [12] = assay: Induction of apoptosis in human OVCAR cells assessed as PARP cleavage at 1.2 to 5 uM after 16 hrs by Western blot analysis; type: functional, cell-based; in short: as §3
OVCAR [13] = assay: Cell cycle arrest in human OVCAR cells assessed as accumulation at sub-G1 phase at 2.5 uM after 24 hrs by propidium iodide staining-based FACS analysis; type: functional; in short: as §4
OVCAR [14] = assay: Cell cycle arrest in human OVCAR cells assessed as accumulation at sub-G1 phase at 5 uM after 24 hrs by propidium iodide staining-based FACS analysis; type: functional; in short: as §4
OVCAR [15] = assay: Induction of apoptosis in human OVCAR cells assessed as increase in cleaved caspase-9 level at 1.2 to 5 uM after 16 hrs by Western blot analysis; type: functional, cell-based; in short: as §3

Sequence of RAC-alpha serine/threonine-protein kinase (Homo sapiens) (P31749 whole entry): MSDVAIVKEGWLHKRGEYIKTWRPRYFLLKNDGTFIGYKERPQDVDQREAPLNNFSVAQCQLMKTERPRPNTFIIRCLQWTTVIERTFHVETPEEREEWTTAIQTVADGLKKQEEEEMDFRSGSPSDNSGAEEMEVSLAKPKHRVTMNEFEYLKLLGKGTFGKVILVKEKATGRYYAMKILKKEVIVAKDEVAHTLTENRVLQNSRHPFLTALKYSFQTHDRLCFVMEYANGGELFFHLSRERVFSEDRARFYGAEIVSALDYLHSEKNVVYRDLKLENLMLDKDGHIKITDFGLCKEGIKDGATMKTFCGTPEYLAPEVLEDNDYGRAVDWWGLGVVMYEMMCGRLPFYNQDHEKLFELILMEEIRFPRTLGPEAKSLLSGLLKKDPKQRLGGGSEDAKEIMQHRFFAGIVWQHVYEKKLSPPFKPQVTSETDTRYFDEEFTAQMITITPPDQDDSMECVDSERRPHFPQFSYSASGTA

SMILES: COc1ccc(-c2cc(-c3ccc(N)cc3)[nH]n2)cc1
growth inhibition (GI) (NCI-H460 [1]): inactive
growth inhibition (GI) (SW-620 [2]): inactive
growth inhibition (GI) (AGS [3]): inactive
growth inhibition (GI) (OVCAR [4]): inactive

SMILES: O=[N+]([O-])c1ccc(-c2cc(-c3ccccc3-c3ccccc3)n[nH]2)cc1
GI50 (AGS [5]): 1.2 µM
GI50 (OVCAR [6]): 3.4 µM
GI50 (NCI-H460 [7]): 2.7 µM
GI50 (SW-620 [8]): 12.2 µM

SMILES: COc1ccccc1-c1cc(-c2ccc([N+](=O)[O-])cc2)[nH]n1
GI50 (OVCAR [6]): 11.7 µM
GI50 (NCI-H460 [7]): 20.5 µM
growth inhibition (GI) (SW-620 [2]): inactive
growth inhibition (GI) (AGS [3]): inactive

SMILES: Oc1ccc(-c2cc(-c3ccccc3-c3ccccc3)n[nH]2)cc1
GI50 (AGS [5]): 9.2 µM
GI50 (OVCAR [6]): 6.2 µM
GI50 (NCI-H460 [7]): 6.9 µM
GI50 (SW-620 [8]): 25.9 µM

SMILES: COc1cccc(-c2cc(-c3ccccc3-c3ccccc3)n[nH]2)c1
GI50 (AGS [5]): 7.5 µM
GI50 (OVCAR [6]): 5.8 µM
GI50 (NCI-H460 [7]): 8.7 µM
growth inhibition (GI) (SW-620 [2]): inactive

SMILES: O=[N+]([O-])c1ccc(-c2cc(-c3ccc(C(F)(F)F)cc3)n[nH]2)cc1
growth inhibition (GI) (NCI-H460 [1]): inactive
growth inhibition (GI) (AGS [3]): inactive
growth inhibition (GI) (OVCAR [4]): inactive

SMILES: COc1cccc(-c2cc(-c3ccc(N)cc3)[nH]n2)c1
growth inhibition (GI) (NCI-H460 [1]): inactive
growth inhibition (GI) (SW-620 [2]): inactive
growth inhibition (GI) (AGS [3]): inactive
growth inhibition (GI) (OVCAR [4]): inactive

SMILES: O=[N+]([O-])c1ccc(-c2cc(-c3ccccc3)n[nH]2)cc1
GI50 (OVCAR [6]): 7.2 µM
GI50 (NCI-H460 [7]): 10.2 µM
growth inhibition (GI) (SW-620 [2]): inactive
growth inhibition (GI) (AGS [3]): inactive

SMILES: O=[N+]([O-])c1cccc(-c2cc(-c3ccccc3)n[nH]2)c1
GI50 (AGS [5]): 11.4 µM
GI50 (OVCAR [6]): 5.8 µM
GI50 (NCI-H460 [7]): 6.1 µM
growth inhibition (GI) (SW-620 [2]): inactive

SMILES: COc1ccccc1-c1cc(-c2ccccc2-c2ccccc2)n[nH]1
GI50 (OVCAR [6]): 14.2 µM
GI50 (NCI-H460 [7]): 9.1 µM
growth inhibition (GI) (SW-620 [2]): inactive
growth inhibition (GI) (AGS [3]): inactive

SMILES: CN(C)c1ccc(-c2cc(-c3ccc(C(F)(F)F)cc3)n[nH]2)cc1
growth inhibition (GI) (NCI-H460 [1]): inactive
growth inhibition (GI) (SW-620 [2]): inactive
growth inhibition (GI) (AGS [3]): inactive

SMILES: Oc1ccccc1-c1cc(-c2ccccc2-c2ccccc2)n[nH]1
GI50 (AGS [5]): 7.5 µM
GI50 (OVCAR [6]): 5.8 µM
GI50 (NCI-H460 [7]): 4.6 µM
GI50 (SW-620 [8]): 10.6 µM

SMILES: COc1ccc(-c2cc(-c3ccc(N)cc3)[nH]n2)cc1OC
growth inhibition (GI) (NCI-H460 [1]): inactive
growth inhibition (GI) (SW-620 [2]): inactive
growth inhibition (GI) (AGS [3]): inactive
growth inhibition (GI) (OVCAR [4]): inactive

SMILES: COc1ccc(-c2cc(-c3ccc([N+](=O)[O-])cc3)[nH]n2)cc1OC
GI50 (OVCAR [6]): 28.9 µM
GI50 (NCI-H460 [7]): 17.9 µM
GI50 (SW-620 [8]): 26.4 µM
growth inhibition (GI) (AGS [3]): inactive

SMILES: Nc1ccc(-c2cc(-c3ccccc3-c3ccccc3)n[nH]2)cc1
GI50 (AGS [5]): 8.4 µM
GI50 (OVCAR [6]): 17.9 µM
GI50 (NCI-H460 [7]): 8.2 µM
growth inhibition (GI) (SW-620 [2]): inactive

SMILES: O=[N+]([O-])c1ccc(-c2cc(-c3ccc4c(c3)OCO4)n[nH]2)cc1
GI50 (AGS [5]): 13.1 µM
GI50 (OVCAR [6]): 10.8 µM
GI50 (NCI-H460 [7]): 8.9 µM
GI50 (SW-620 [8]): 23.5 µM

Further lines, with some results ahead:

GI50 (AGS [5]): 9.8 µM
GI50 (OVCAR [6]): 9.2 µM
GI50 (NCI-H460 [7]): 20.1 µM
GI50 (SW-620 [8]): 19.6 µM
SMILES: Oc1ccc(-c2cc(-c3ccc(C(F)(F)F)cc3)n[nH]2)cc1

GI50 (AGS [5]): 24.1 µM
GI50 (NCI-H460 [7]): 20.7 µM
GI50 (SW-620 [8]): 12.2 µM
SMILES: O=[N+]([O-])c1ccc(-c2cc(-c3ccc(Cl)cc3)n[nH]2)cc1
growth inhibition (GI) (OVCAR [4]): inactive

GI50 (SW-620 [8]): 21.1 µM
SMILES: COc1ccccc1-c1cc(-c2ccc(N)cc2)[nH]n1
growth inhibition (GI) (NCI-H460 [1]): inactive
growth inhibition (GI) (AGS [3]): inactive
growth inhibition (GI) (OVCAR [4]): inactive

GI50 (OVCAR [6]): 27.3 µM
GI50 (NCI-H460 [7]): 18.3 µM
GI50 (SW-620 [8]): 14.3 µM
SMILES: COc1ccc(-c2cc(-c3ccc([N+](=O)[O-])cc3)[nH]n2)cc1
growth inhibition (GI) (AGS [3]): inactive

GI50 (OVCAR [6]): 19.1 µM
GI50 (NCI-H460 [7]): 11.2 µM
SMILES: COc1cccc(-c2cc(-c3ccc([N+](=O)[O-])cc3)[nH]n2)c1
growth inhibition (GI) (SW-620 [2]): inactive
growth inhibition (GI) (AGS [3]): inactive

GI50 (OVCAR [6]): 20.7 µM
GI50 (NCI-H460 [7]): 27.1 µM
SMILES: COc1ccc(-c2cc(-c3ccc(Br)cc3)n[nH]2)cc1
growth inhibition (GI) (SW-620 [2]): inactive
growth inhibition (GI) (AGS [3]): inactive

GI50 (NCI-H460 [7]): 26.7 µM
GI50 (SW-620 [8]): 25.4 µM
SMILES: Nc1ccc(-c2cc(-c3ccccc3)n[nH]2)cc1
growth inhibition (GI) (AGS [3]): inactive
growth inhibition (GI) (OVCAR [4]): inactive

GI50 (OVCAR [6]): 12.8 µM
GI50 (NCI-H460 [7]): 11.6 µM
SMILES: COc1ccc(-c2cc(-c3ccc(Cl)cc3)n[nH]2)cc1
growth inhibition (GI) (SW-620 [2]): inactive
growth inhibition (GI) (AGS [3]): inactive

GI50 (OVCAR [6]): 14 µM
SMILES: COc1ccc(-c2cc(-c3ccc(F)cc3)n[nH]2)cc1
growth inhibition (GI) (NCI-H460 [1]): inactive
growth inhibition (GI) (SW-620 [2]): inactive
growth inhibition (GI) (AGS [3]): inactive

GI50 (AGS [5]): 14.8 µM
GI50 (OVCAR [6]): 22.8 µM
GI50 (SW-620 [8]): 11.2 µM
SMILES: COc1ccc(-c2cc(-c3ccc(C(F)(F)F)cc3)n[nH]2)cc1
growth inhibition (GI) (NCI-H460 [1]): inactive

GI50 (AGS [5]): 11.3 µM
GI50 (OVCAR [6]): 9.9 µM
GI50 (NCI-H460 [7]): 10.4 µM
GI50 (SW-620 [8]): 27.2 µM
SMILES: COc1ccc(-c2cc(-c3ccccc3)n[nH]2)cc1

GI50 (AGS [5]): 18.3 µM
GI50 (SW-620 [8]): 18.1 µM
SMILES: O=[N+]([O-])c1ccc(-c2cc(-c3ccc(F)cc3)n[nH]2)cc1
growth inhibition (GI) (NCI-H460 [1]): inactive
growth inhibition (GI) (OVCAR [4]): inactive

GI50 (OVCAR [6]): 18.6 µM
GI50 (NCI-H460 [7]): 21.5 µM
SMILES: Nc1ccc(-c2cc(-c3ccc(C(F)(F)F)cc3)n[nH]2)cc1
growth inhibition (GI) (SW-620 [2]): inactive
growth inhibition (GI) (AGS [3]): inactive

GI50 (AGS [5]): 19 µM
GI50 (OVCAR [6]): 17.5 µM
GI50 (NCI-H460 [7]): 13.2 µM
GI50 (SW-620 [8]): 26.9 µM
SMILES: COc1ccc(-c2cc(-c3ccc4ccccc4c3)n[nH]2)cc1

GI50 (AGS [5]): 0.79 µM
GI50 (OVCAR [6]): 0.67 µM
inhibition [11]: Active
GI50 (NCI-H460 [7]): 0.73 µM
GI50 (SW-620 [8]): 0.89 µM
SMILES: COc1ccc(-c2cc(-c3ccccc3-c3ccccc3)n[nH]2)cc1
Activity (OVCAR [9]): Active
Activity (OVCAR [10]): 14.97%
Activity (OVCAR [12]): Active
Activity (OVCAR [13]): 20.53%
Activity (OVCAR [14]): 32.05%
Activity (OVCAR [15]): Active

GI50 (AGS [5]): 14.6 µM
GI50 (OVCAR [6]): 17.5 µM
GI50 (SW-620 [8]): 28.6 µM
SMILES: O=[N+]([O-])c1ccc(-c2cc(-c3ccc(Br)cc3)n[nH]2)cc1
growth inhibition (GI) (NCI-H460 [1]): inactive
